# Sampled rows, rich in hits. Any-hit rate of the full collection: about 2.4%.
# MT stabilizer: microtubule stabilizers in HeLa cells; % tubulin-high responders, % at 10 µM; HeLa tubulin immunostaining HCS, 24 h; share of cells brighter than vehicle mean+2SD; 0.83% of 200,000 active;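 active means plate Z-score above 3 for both tubulin-high and condensed-nucleus cell shares, with cell loss under 80%, at 10 µM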;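 further: anti alpha tubulin signal scored within the nucleus-defined area of each cell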
# ROMK primary: human ROMK K+ channel modulation, primary screen; Tet-inducible ROMK, thallium flux fluorescence; actives lie on both sides; 2% of 130,000 active; P48048; B-score at 10 µM;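 active means signal ratio slope over the read window, or its plate-corrected B-score, at least 3 SD from the plate mean, either direction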;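 further: B-score of the F/F0 ratio slope over 7 to 12 s after thallium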
# Target sequence (P48048 whole entry, looked up): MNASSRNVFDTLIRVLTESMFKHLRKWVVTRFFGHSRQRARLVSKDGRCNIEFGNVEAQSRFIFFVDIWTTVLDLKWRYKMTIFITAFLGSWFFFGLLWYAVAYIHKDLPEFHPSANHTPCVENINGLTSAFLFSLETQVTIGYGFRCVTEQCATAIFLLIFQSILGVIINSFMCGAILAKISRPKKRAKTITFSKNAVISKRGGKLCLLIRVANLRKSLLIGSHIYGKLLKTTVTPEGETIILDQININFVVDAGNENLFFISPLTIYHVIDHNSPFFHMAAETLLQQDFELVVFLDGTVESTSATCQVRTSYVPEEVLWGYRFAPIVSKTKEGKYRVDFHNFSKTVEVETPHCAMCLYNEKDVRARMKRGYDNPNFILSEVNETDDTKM
# bCat nuc transl: alters nuclear translocation of beta-catenin in HeLa cells; nuclear translocation activity, % at 5 µM; immunofluorescence imaging; AID 1665; 0.3% of 190,000 active;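 active means nuclear translocation activity above 50% at 5 µM, with a well cell count of 50 or more; inconclusive means wells under 50 cells across six images, flagged as toxic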;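 further: per-cell ratio of nuclear to cytoplasmic median beta-catenin stain intensity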
#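 test system = HeLa cells, endogenous beta-catenin | dosing = single 5 µM dose plus 0.02–20 µM confirmation series | times = compound treatment 24 h, 37°C, 5% CO2 | technique = beta-catenin immunofluorescence imaging with DAPI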
# Insulin prom inh: TRM-6 insulin promoter activity inhibition; TRM-6 cells, insulin promoter-eGFP reporter, imaging; reporter expression induced with tamoxifen; inhibition, % at 2 µM; 0.9% of 130,000 active; AID 1273;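 active means inhibition above the mean plus 3 SD, with well images judged a real hit on visual review, cut at about 60% in these data, passing the limit was not always enough; inconclusive means inhibition over the cutoff but images rejected on review; inactive means inhibition not above the cutoff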
# HSV replic up: HSV replication enhancement; HSV replication augmentation in cells, fold increase; maximum fold increase; 0.005% of 220,000 active; AID 1956; in the data active means maximum fold increase above about 1.5; inconclusive means no clear call, values can overlap the other calls; tested in PC3 cells
# Hits are given with their value; i = inactive; ? = inconclusive; nt = not tested or not shown.
SMILES,MT stabilizer,ROMK primary,bCat nuc transl,Insulin prom inh,HSV replic up
Cc1cccc(N2CCN(C(=O)C(C)C)CC2)c1C,i,nt,i,79,i
O=S(=O)(Nc1ccc(Cl)cc1)c1ccc(N2CCOCC2)c(NC(=S)NC2CC2)c1,i,i,i,i,i
CCN1C(=O)/C(=C/C2=Cc3ccccc3OC2C)SC1=S (stereo unspecified),nt,nt,i,nt,i
c1csc(-c2cn3ccc4ccccc4c3n2)c1,i,nt,i,85.7,i
COc1cc(/C=C(\C#N)C(=O)N2CCOCC2)ccc1OCc1ccccc1,i,i,i,nt,i
CC(C)(C)c1nc2ccccc2[nH]1,i,i,nt,80,i
CC(C)c1nc(-c2ccccc2)c(-c2ccccc2)[nH]1,i,i,nt,87,i
COCCNC(=O)Cn1c(=O)n(Cc2ccco2)c(=O)c2ccccc21,i,nt,i,86,i
COc1cccc(Nc2nc(-c3ccc4c(c3)OCCO4)cs2)c1,33.5,nt,i,i,i
Cc1ccc(S(=O)(=O)CC(=O)N(C)C)cc1,i,i,i,i,i
CCOCCCNC(=O)C(c1ccccc1)N(Cc1ccc2c(c1)OCO2)C(=O)c1ccccc1O (stereo unspecified),i,i,i,nt,i
N#C/C(=C\c1ccncc1)c1nc2ccccc2o1,nt,i,i,nt,i
COc1cc2c(cc1OC)/C(=C/c1ccc(Br)cc1)C(=O)OC2,i,i,i,71,i
COc1cc(CNCCc2c[nH]c3ccccc23)ccc1OCc1ccccc1F,i,nt,i,nt,i
CCCn1nnnc1SCC(=O)N1CCOCC1,i,nt,i,83,i
COc1cc(C(=O)NC2CCCC2)c(Br)c(OC)c1OC,i,i,i,nt,i
Cc1nc2c3cc(F)ccc3n(Cc3ccccc3F)c2s1,26.6,i,i,i,i
Cc1ccc(NCCc2ccc(C)nc2)cc1,i,nt,i,75.0,i
O=C1CCCc2c1[nH]c1ccccc21,i,i,i,i,i
CC(=O)Nc1ccc(Nc2cc(C)nc3c(-c4ccc(Cl)cc4)cnn23)cc1,i,nt,i,79.6,i
COc1ccc(NS(=O)(=O)c2cccc(NC(=O)c3ccc(Cl)nc3)c2)cc1,16,i,i,i,i
Cc1nonc1C1CCCN1Cc1nc(-c2ccccc2Cl)oc1C (stereo unspecified),i,nt,i,nt,i
CCCCCCC(C)OC(=O)c1ccccc1C(=O)O (stereo unspecified),nt,nt,i,nt,i
Cc1ccc(-c2nnn(CC(=O)N(C)C3CCCCC3)n2)o1,i,i,i,73.7,i
CCOC(=O)C1=NN(C(=O)c2ccc(C)cc2)C(O)(c2ccc(Cl)cc2)C1 (stereo unspecified),i,2.76,i,i,i
SMILES,MT stabilizer,ROMK primary,bCat nuc transl,Insulin prom inh,HSV replic up
O=C1/C(=C/c2cccnc2)CCC/C1=C\c1cccnc1,29.3,-4.58,i,i,i
CC(C)C(=O)O/N=C(\N)c1ccc(Oc2ccc(Cl)cc2)c([N+](=O)[O-])c1,nt,i,i,nt,i
CCCCOc1ccc(C(=O)C(CN2CCOCC2)c2ccccc2)cc1 (stereo unspecified),i,nt,?,78.4,i
CCOc1ccc(-n2ccnc2SCC(=O)Nc2nnc(CC)s2)cc1,i,nt,i,81.8,i
C(=N\N=C\c1cccnc1)/c1cccnc1,i,nt,i,i,i
COCCNC(=O)/C(C#N)=C/c1ccc(O)cc1,nt,nt,i,nt,i
COc1ccc(C(C)=O)cc1CSc1nc2cc(Cl)ccc2o1,i,i,i,74.1,i
CCCn1nnc(NC(=O)COc2ccc(C3CCCCC3)cc2)n1,i,nt,i,100,i
CC1=C(C(=O)Nc2ccc(Cl)cc2)C2(CCCCC2)C(C(N)=O)C(=S)N1 (stereo unspecified),i,i,i,i,i
C#CCOCCOCCOCCNc1nc(N2CCN(C(=O)[C@H](Cc3ccc(O)cc3)n3cc(CCO)nn3)CC2)nc(N2CCN(C(=O)[C@H](Cc3ccc(O)cc3)n3cc(CCO)nn3)CC2)n1,i,i,nt,i,nt
O=C(Nc1nnc(SCC(=O)N2CCCCC2)s1)C1CCCCC1,i,nt,i,73,i
COC(=O)c1cc(C(=O)N2CCN(c3ccccc3OC)CC2)cc([N+](=O)[O-])c1,27.3,i,69.7,i,i
N#CCSc1ccc(-c2nc3ccccc3[nH]2)cn1,i,i,i,90,i
O=c1cc(-c2ccccc2)[nH]c2nc3ccccc3n12,44,nt,i,i,i
Cc1ccc(NC(=O)CN(C)C(=O)c2n[nH]c(=O)c3ccccc23)cc1,i,i,i,nt,i
O=C(COC(=O)c1cccs1)NCc1ccco1,nt,nt,i,nt,i
Cc1ccc(NC(=O)CSc2nnc(Cc3ccccc3)o2)c(C)c1,i,i,i,i,i
CC1(C)Cc2c(sc3nc[nH]c(=O)c23)CO1,i,i,i,100.0,i
COc1ccc(C(C(=O)NCC2CCCO2)N(C(=O)CNC(=O)c2cccs2)c2ccccc2C)cc1OC (stereo unspecified),i,i,i,i,i
Cc1c(NC(=O)c2ccccc2F)c(=O)n(-c2ccccc2)n1C,i,nt,i,i,i
FC(F)(F)c1cccc(NC(=S)N(CCCN2CCCC2)Cc2cccn2Cc2ccc(Cl)cc2)c1,76,nt,i,i,i
CCC(=O)Nc1nonc1-c1nc2ccccc2n1Cc1cccc2ccccc12,i,nt,101,i,i
COc1cc(/C=N/N=C(N)N)ccc1OCc1ccc(Cl)cc1,67,i,i,nt,i
O=C(c1c(Cl)nc2sccn12)N1CCN(c2cccc(Cl)c2)CC1,19,i,112,i,i
Cc1ccccc1CN1C(=O)CSc2ccc(C(=O)N3CCOCC3)cc21,37.8,i,nt,i,i
SMILES,MT stabilizer,ROMK primary,bCat nuc transl,Insulin prom inh,HSV replic up
CCCCOc1ccc(Cl)cc1Nc1nc(NCCO)nc(N2CCCC2)n1,nt,nt,nt,nt,i
Clc1cc(Br)ccc1OCCOCCN1CCOCC1,i,i,111.5,i,i
CCc1nc(NC(C)C)c2oc3ccccc3c2n1,i,i,i,89,i
Cc1nc2c3cc(F)ccc3n(CCN3CCCCC3)c2s1,14.5,i,i,nt,i
Cn1cccc1/C=C(/C#N)C(N)=S,i,i,i,i,i
CCNC(=O)COC(=O)c1ccc(NS(=O)(=O)c2ccc3c(c2)OCCO3)cc1,i,i,i,i,i
Clc1ccc(COn2ccnc2)cc1Cl,i,i,i,nt,i
COC(C)(C)[C@]12CC(O)(c3ccccc3)ON1[C@H]1CCCCC1N2O (stereo partly specified),i,nt,i,i,i
COC(=O)Nc1ccc(S(=O)(=O)Nc2ccc(O)cc2)cc1,i,nt,i,79,i
CCOC(=O)N1CCC(N(CCN(C)C)C(=S)Nc2cc(Cl)ccc2C)CC1,i,i,i,i,i

# Screening data deposited in PubChem BioAssay by several laboratories.
